Tested on: HCMEC/D3 cells
Assay: Cellular binding assay by flow cytometry
Format: cell-based, human
Details: p<0.001, n=3
Method in brief: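 HCMEC/D3 cells grown at 37°C in 5% CO2 to 70% confluence, detached, and pre-treated with heparanase I (10 U/ml) and III (2 U/ml) for 1.5 h at 37°C. Cells were then incubated 1 h on ice in 1% BSA/PBS with Atto 425-labelled CXCL8 or FITC-labelled peptide (5 µg/ml). Cells were washed twice (500 x g, 5 min) and signal read by flow cytometry; mean ± SE, n=3.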

CXCL8: recombinant human CXCL8, labelled with Atto 425 for binding assays
binding to HCMEC/D3 cells pre-treated with heparanase I&III: significantly reduced

Reference: article PMC5919120 (Journal of immunology (Baltimore, Md. : 1950), 2018)
